# Measured values of several laboratories.
# Lines come from different studies, so protocols differ.
# OTUD6B: Deubiquitinase OTUD6B (OTUD6B, Homo sapiens, UniProt Q8N6M0)
# ADORA1: Adenosine receptor A1 (ADORA1, Homo sapiens, UniProt P30542)
# MMP7: Matrilysin (MMP7, Homo sapiens, UniProt P09237)
Compound,target,assay,setting,inhibition
N=C(N)c1ccc2cc(OC(=O)c3ccc(N=C(N)N)cc3)ccc2c1,OTUD6B,"enzyme activity, inhibitor",10 µM,9%
COc1cc(Nc2ncc(F)c(Nc3ccc4c(n3)NC(=O)C(C)(C)O4)n2)cc(OC)c1OC,"Mitogen-activated protein kinase kinase kinase kinase 3 (MAP4K3, Homo sapiens, UniProt Q8IVH8)","binding, competition with immobilised ligand",10 µM,52%
O[C@H]1[C@H](n2cnc3c(NC(C4CCCCC4)C4CCCCC4)nc(Cl)nc32)[C@H]2C[C@@]2(CCl)[C@H]1O,ADORA1,"ligand displacement, radioligand",10 µM,63%
c1ccc(C(NCCNC(c2ccccc2)c2ccccc2)c2ccccc2)cc1,MMP7,"enzyme activity, inhibitor",10 µM,-5%
O[C@H]1[C@H](n2cnc3c(NC(C4CCCCC4)C4CCCCC4)nc(Cl)nc32)[C@H]2C[C@@]2(CF)[C@H]1O,ADORA1,"ligand displacement, radioligand",10 µM,47%
CN(C)C(=O)COC(=O)Cc1ccc(OC(=O)c2ccc(NC(=N)N)cc2)cc1,OTUD6B,"enzyme activity, inhibitor",10 µM,1%
COCCN(CCOC)C(=O)[C@@]12C[C@@H]1[C@@H](n1cnc3c(NC(C4CC4)C4CC4)nc(Cl)nc31)[C@H](O)[C@@H]2O,ADORA1,"ligand displacement, radioligand",10 µM,34%
C#Cc1n[nH]c2c(-c3cn([C@@H](C)c4ccccc4)c(=O)[nH]c3=O)cc(F)cc12,"Tyrosine-protein kinase receptor UFO (AXL, Homo sapiens, UniProt P30530)","enzyme activity, inhibitor",0.1 µM,41.4%
Cn1c(=O)c2ncnnc2n(C)c1=O,"Ubiquitin carboxyl-terminal hydrolase 5 (USP5, Homo sapiens, UniProt P45974)","enzyme activity, inhibitor",17 µM,98%
C#Cc1n[nH]c2c(-c3cn(C(C)c4ccccn4)c(=O)[nH]c3=O)cc(F)cc12 (stereo not drawn),"Dual specificity protein kinase CLK1 (CLK1, Homo sapiens, UniProt P49759)","enzyme activity, inhibitor",1 µM,3.7%
CNC(=O)[C@H](Cc1ccccc1)NC(=O)[C@H](CC(C)C)[C@H](CSc1cccs1)C(=O)NO,MMP7,"enzyme activity, inhibitor",100 pM,4%
OC[C@@]12C[C@@H]1[C@@H](n1cnc3c(NC(C4CCCC4)C4CCCC4)nc(Cl)cc31)[C@H](O)[C@@H]2O,ADORA1,"ligand displacement, radioligand",10 µM,11%
Cn1cc(-c2cc(F)cc(N3CCn4c(cc5c4CCCC5)C3=O)c2CO)cc(Nc2ccc(N3CCN(C4COC4)CC3)cn2)c1=O,"Inhibitor of nuclear factor kappa-B kinase subunit alpha (CHUK, Homo sapiens, UniProt O15111)","enzyme activity, inhibitor",0.1 µM,14%
CCOC(=O)c1ccc(OC(=O)CCCCCNC(=N)N)cc1,OTUD6B,"enzyme activity, inhibitor",10 µM,3%
C[C@H](C(=O)N[C@H]1COc2ccccc2[C@@H]1S(C)(=O)=O)c1ccc(F)cc1,MMP7,"enzyme activity, inhibitor",10 µM,-6%
